Target: 4-hydroxyphenylpyruvate dioxygenase (Sus scrofa, UniProt Q02110)
Assay: Inhibition of pig liver 4-Hydroxyphenylpyruvate dioxygenase (4-HPPD) enzyme
Summary of the method: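 Spectrophotometric enol borate assay. Mixture: potassium phosphate/borate buffer (0.42 M H₃BO₃ brought to pH 6.2 with 0.17 M Na₃PO₄), 4-hydroxyphenylpyruvic acid (1.8 mM stock), reduced dichlorophenolindophenol with glutathione, and phenylpyruvate tautomerase. Equilibrated about 15 min at 308 nm, then enzyme added with varying inhibitor concentrations. Absorbance decrease at 308 nm followed for 15 min. IC50 from fit to v_i = v₀/(1+[I]/IC50).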

4-hydroxyphenylpyruvate dioxygenase, sequence (Q02110 whole entry): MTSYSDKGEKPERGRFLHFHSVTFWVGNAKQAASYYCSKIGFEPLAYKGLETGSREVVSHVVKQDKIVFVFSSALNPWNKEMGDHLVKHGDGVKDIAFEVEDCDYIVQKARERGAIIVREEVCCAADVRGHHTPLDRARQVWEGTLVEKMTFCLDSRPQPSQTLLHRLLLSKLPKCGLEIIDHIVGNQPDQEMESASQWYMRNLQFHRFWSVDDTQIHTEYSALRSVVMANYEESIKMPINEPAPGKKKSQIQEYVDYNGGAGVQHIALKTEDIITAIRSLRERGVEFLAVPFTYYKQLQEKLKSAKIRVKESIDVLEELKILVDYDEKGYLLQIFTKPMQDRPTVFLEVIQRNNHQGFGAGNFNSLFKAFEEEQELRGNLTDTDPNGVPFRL

Structure (SMILES)	IC50 [µM]
O=C1CCCC(=O)N1Cc1ccccc1[N+](=O)[O-]	250
O=C1CCCC(O)=C1Cc1ccccc1[N+](=O)[O-]	126
COC1=C(C(=O)c2ccccc2[N+](=O)[O-])C(=O)CCC1	52
O=C1CCCC(=O)C1=C(NO)c1ccccc1[N+](=O)[O-]	50
O=C1CCCC(Cl)=C1C(=O)c1ccccc1[N+](=O)[O-]	64
O=C1CCCC/C1=C(/O)c1ccccc1[N+](=O)[O-]	0.7
O=C1CCCC(=O)C1=C(O)c1ccccc1[N+](=O)[O-]	0.16
O=C1CCCC(=O)N1C(=O)c1ccccc1[N+](=O)[O-]	60
O=C1CCC=C(Cl)/C1=C(/O)c1ccccc1[N+](=O)[O-]	0.53
